# Kir21 block: inhibitors of mouse Kir2.1 inward-rectifier potassium channel; P35561; HEK293-Kir2.1, FluxOR thallium flux fluorescence; hits give low values; B-score at 10 µM; hit rate 0.85% among 310,000;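 active = fluorescence ratio B-score at or below minus 3 SD of library scores, with starting-brightness B-score within 2 SD, cut at about -4.2 in these data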;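 also: channel flux triggered by added potassium and thallium sulfate stimulus; B-score of peak minus minimum fluorescence over baseline after thallium stimulus; more negative B-score means stronger Kir2.1 block with less thallium influx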
# KCNK3 block: human KCNK3 channel inhibition, primary screen. B-score at 10 µM. CHO-KCNK3 thallium flux, FluxOR fluorescence; hits give low values. hit rate 0.84% among 340,000. AID 602410. O14649;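 active = B-score under library mean minus 4 SD, starting fluorescence ratio at most library mean plus 5 SD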;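 also: more negative B-score means stronger inhibition of thallium flux through KCNK3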
# KCNQ1 block: human KCNQ1 channel inhibition; hit rate 1.3% among 310,000; P51787; B-score at 10 µM; CHO-K1 KCNQ1, FluxOR thallium flux fluorescence; hits give high values;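 active = compounds whose thallium flux B-score, printed positive for inhibition, exceeds three library SD while starting fluorescence stays within three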;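 also: channel opened by potassium depolarization with thallium stimulus after 20 min compound exposure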
# KCNQ1 act: potentiates or activates the human KCNQ1 potassium channel; P51787; CHO-K1 KCNQ1, thallium flux FluxOR fluorescence; hits give high values; B-score at 10 µM; hit rate 0.35% among 310,000; AID 2648;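 active = fluorescence ratio B-score, a plate-corrected score, at least three library SD, with initial intensity B-score within 5 SD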
#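 Schedule – 37 °C overnight plating, 90-min dark dye load, 20-min compound pretreatment · System – stable KCNQ1 CHO-K1 line · Probe or stimulus – thallium- and potassium-containing depolarizing buffer · Measured by – kinetic FluxOR fluorescence, 10 s baseline plus 110 s post-stimulus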
# hERG protect: compounds protecting human hERG from proarrhythmic drug block. CHO-hERG, FluxOR thallium flux, dofetilide IC70 present. activation (rescue from dofetilide block), less the hit threshold, % at 10 µM. hit rate 0.51% among 310,000. AID 1511;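 active = activation above the mean of controls blocked by dofetilide plus 5 SD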;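 also: thallium influx through hERG after potassium depolarization seen as dye fluorescence rise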
# KCNK9 block: inhibitors of human KCNK9 two-pore domain potassium channel; hit rate 1.2% among 310,000; B-score at 10 µM; Q9NPC2; HEK293 KCNK9, FluxOR thallium flux fluorescence; hits give low values;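 active = ratio B-score over 3 SD below the library mean, with starting fluorescence within 5 SD of its mean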;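 also: negative B-score means less thallium flux so channel inhibition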
# Target sequence (Q9NPC2 whole entry, looked up, the tested form may be a part): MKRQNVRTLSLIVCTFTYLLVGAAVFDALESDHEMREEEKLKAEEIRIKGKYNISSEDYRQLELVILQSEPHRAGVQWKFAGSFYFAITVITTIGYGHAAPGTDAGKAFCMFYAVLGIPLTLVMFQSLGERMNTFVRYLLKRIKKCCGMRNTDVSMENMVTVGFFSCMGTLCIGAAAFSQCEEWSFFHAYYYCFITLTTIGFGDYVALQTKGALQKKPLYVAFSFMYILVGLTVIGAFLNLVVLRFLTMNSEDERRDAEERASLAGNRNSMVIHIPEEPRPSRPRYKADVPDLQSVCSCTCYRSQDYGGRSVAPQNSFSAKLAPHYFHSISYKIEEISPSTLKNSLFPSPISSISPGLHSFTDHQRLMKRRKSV
# KCNK9 block conf: human KCNK9 inhibitor confirmation. shares compounds with KCNK9 block. inhibition, % at 10 µM. hit rate 43% among 4,900. HEK293 KCNK9 cells, FluxOR thallium flux fluorescence. AID 492992;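 active = thallium signal inhibited by more than 5 SD of the compound-free buffer control wells, on both duplicate plates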;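 also: 0% = assay buffer control wells without compound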
# Kir21 sel: mouse Kir2.1 off-target activity of KCNK9 modulators; shares compounds with KCNK9 block; Kir2.1 cells, FluxOR thallium flux fluorescence; inhibition, % at 10 µM; hit rate 4% among 4,900; AID 492993;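 active = thallium signal drop more than 5 SD beyond the mean of the no-compound control wells, seen in both duplicate plates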;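 also: signal is fluorescence rise after thallium addition divided by baseline fluorescence; plate controls were assay buffer only for no effect and full block by chlorpromazine control for full effect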
# HEK293 Tl ctr: non-induced cell nonspecific activity of KCNK9 modulators; inhibition, % at 10 µM; non-induced KCNK9-HEK293, FluxOR thallium flux; shares compounds with KCNK9 block; hit rate 40% among 4,900;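 active = thallium signal drop beyond 5 SD of the untreated control mean, on both duplicate plates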;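 also: plate controls were buffer only IC0 wells for no effect and SID17386958 at its maximal inhibitory level for full effect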
# Starred values were filed as active, the others as inactive; i = inactive; · = no result shown. Most compounds without a hit are left out; they make up all but 3.7% or so of the library.
SMILES,Kir21 block,KCNK3 block,KCNQ1 block,KCNQ1 act,hERG protect,KCNK9 block,KCNK9 block conf,Kir21 sel,HEK293 Tl ctr
COCC1CCN(Cc2nc(-c3ccc(OC)cc3)no2)CC1,-1,i,i,i,-6,i,·,·,·
CC(C)n1cnc2c(NCc3ccccc3)cc(N[C@H](C)CO)cc21,·,i,·,·,·,·,·,·,·
COC(=O)c1[nH]nc(-c2ccccc2)c1-c1ccccc1,-1.7,i,i,i,-9,i,·,·,·
COc1cccc(NC(=O)CN(C)C(=O)c2cc3c(s2)CCCCC3)c1,·,i,·,·,·,·,·,·,·
O=C(NCCc1ccccn1)c1n[nH]c(=O)c2ccccc12,-0.38,i,i,i,-5,i,·,·,·
Cc1nc2ccc(S(=O)(=O)Nc3cc(-c4nc5cccnc5s4)ccc3C)cc2s1,-0.02,i,i,i,-17,i,·,·,·
COc1ccccc1C/C(N)=N/OC(=O)COc1cc(C)cc(C)c1C,-0.7,i,i,i,-4,i,·,·,·
COc1cn(-c2ccccc2)nc1C(=O)Nc1ccc(C)cc1,-0.12,i,i,i,-11,i,·,·,·
CC(=O)c1ccc(OC(=O)C2CSC3(C)CCC(=O)N23)cc1 (stereo not drawn),·,i,·,·,·,·,·,·,·
CC1CCN(C(=O)/C=C/c2ccc(C(C)(C)C)cc2)CC1,0.27,i,i,i,-15,-9*,62%*,i,50%*
Cc1ccc(C(O)Cn2nc(C)cc2C)cc1 (stereo not drawn),-0.71,i,i,i,-7,i,·,·,·
O=C(Cc1ccc(NC(=O)C2CCN(C(=O)C3CCC3)CC2)cc1)Nc1cccc(C(=O)N2CCCC2)c1,·,i,·,·,·,·,·,·,·
COc1cc(NC(=O)Nc2cccc([N+](=O)[O-])c2)cc(OC)c1,-0.34,i,i,i,-5,i,·,·,·
CCOC(=O)c1oc2ccc(/C=N/O)c(Cl)c2c1C,-1.1,i,i,i,-7,i,·,·,·
Cc1ccccc1-c1nnc(SCC(=O)N(C)C2CCS(=O)(=O)C2)n1C (stereo not drawn),·,i,·,·,·,·,·,·,·
Cc1ccc(NC2CCCN(C(=O)c3ccoc3C)C2)cc1C (stereo not drawn),-0.93,i,i,i,-9,i,·,·,·
Cc1cccn2c(=O)c(/C=C(\C#N)C(=O)NCc3ccco3)c(N3CCCCC3)nc12,0.7,i,i,i,-13,i,·,·,·
Clc1cccc(Cl)c1CSc1nnc(/C=C/c2ccccc2)o1,-2.1,i,i,i,-11,i,i,i,29%*
COc1ccc(-c2nc(SCC(=O)Nc3cccc(S(N)(=O)=O)c3)n[nH]2)cc1,·,i,·,·,·,·,·,·,·
Cc1ccc2c(c1)N(CCC(=O)NC1CCCCC1)C(=O)CO2,-0.3,i,i,i,-9,i,i,i,i
Cc1ccc(C)c(NC(=O)CN(C)C(=O)c2ccccc2OCc2ccccc2Cl)c1,-4.1,i,i,i,-27,i,·,·,·
NC(=O)c1ccc(Cc2ncc(C(F)(F)F)cc2Cl)s1,-0.75,i,i,i,1,i,·,·,·
Cc1cc(C(=O)Cn2nc(C(=O)O)c3ccccc3c2=O)c(C)n1-c1ccc(OC(F)F)cc1,-0.67,i,i,i,-5,i,i,i,i
COc1ccc(OC)c(Nc2nc(-c3sc(NC(=O)C(C)(C)C)nc3C)cs2)c1,1.6,i,i,i,-15,-13*,46%*,i,i
Cc1ccc(SCc2cc(=O)[nH]c(Nc3nc(C)c4ccc(C)cc4n3)n2)cc1,0,i,i,i,-11,i,·,·,·
SMILES,Kir21 block,KCNK3 block,KCNQ1 block,KCNQ1 act,hERG protect,KCNK9 block,KCNK9 block conf,Kir21 sel,HEK293 Tl ctr
CCCc1nc2c(s1)CCc1onc(-c3ccc(Br)cc3)c1-2,0.01,i,i,i,-9,i,·,·,·
Cc1c(C(=O)N2CCC(C)CC2)sc2ncnc(N3CCN(c4ccccc4)CC3)c12,-0.03,i,i,i,-19,i,i,i,i
Cc1ccc(C(=O)N2C(=S)C(c3ccc(F)cc3)=NC23CCN(C)CC3)cc1,0.03,i,i,i,-17,i,i,i,i
CCCCN1CC(=O)N2[C@H]3c4ccc(OC)cc4OC[C@@H]3[C@H](c3ccccc3)[C@]2(C)C1=O,·,i,·,·,·,·,·,·,·
O=C(/C=C/c1ccccc1)NC(NC(=S)Nc1cc(Cl)ccc1Cl)C(Cl)(Cl)Cl (stereo not drawn),1.1,i,11*,i,-11,i,i,i,i
O=S(=O)(c1ccc(Cl)s1)N1CCN(CCc2ccccc2)CC1,0.66,i,i,i,-7,i,i,i,i
Cc1ccc(NC(=O)CSCc2ccc(F)cc2)cc1,-0.55,i,i,i,-9,i,·,·,·
CCOC(=O)C1CCN(c2c([N+](=O)[O-])c(C(Cl)Cl)nn2-c2ccccc2)CC1,-0.53,i,i,i,-10,i,i,i,i
Cn1c(CNc2cccc(Cl)c2)nnc1SCC#N,0.08,i,i,i,-6,i,·,·,·
COc1cc(OC)c(S(=O)(=O)NC(C)C)cc1C(=O)O,0.15,i,i,i,-13,i,·,·,·
Cc1ccccc1C(=O)N1CCN(C(c2ccccc2)c2ccccc2)CC1,0,i,i,i,-9,i,·,·,·
CCc1noc(C)c1C(=O)Nc1cc(Cl)ccc1N1CCCC1,0.41,i,i,i,-10,i,·,·,·
O=C(CCNC(=O)c1ccccc1Cl)Nc1nc(-c2ccc3ccccc3c2)cs1,-1.1,i,i,i,-8,-8.2*,42%*,i,i
O=c1oc2ccccc2c(Nc2cc3ccccc3cc2O)c1[N+](=O)[O-],-1.3,i,i,i,-13,i,i,i,i
COc1ccc(NC(=O)Nc2cccc3c2O[C@H](CN(C)S(=O)(=O)c2cn(C)cn2)[C@@H](C)CN([C@H](C)CO)C3=O)cc1,·,i,·,·,·,·,·,·,·
N#Cc1c(Cl)cccc1N1CCC(C(N)=O)CC1,1,i,i,i,-3,i,·,·,·

# Compound activity (PubChem BioAssay)
